The nature of experiment [1]: Her2 expression decrease, cell viability multiplex – SKBR3 breast tumor cells, AlphaScreen, ATP viability, primary screen (AID 461;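 active means Her2 level under about 52% in both replicate screens, with viability over 70% of control, limit read from the data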;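 on Her2 level: lower value means less Her2 protein in the cells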;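 on viability: percent of carrier control wells set as 100% viability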). The conditions noted are these: SKBR3 Her2 protein level, 18-24 h, measured here: SKBR3 viability, ATP luminescence, at 10 µM. (In general: Bead proximity is the source of the signal in Alpha formats.)
For experiment [2], the target named is Receptor tyrosine-protein kinase erbB-2 (Homo sapiens) (UniProt P04626). The description is as above. The conditions noted are these: 18-24 h, at 10 µM, stronger effect = lower value.
Chain of Receptor tyrosine-protein kinase erbB-2 (Homo sapiens) (P04626 whole entry, looked up): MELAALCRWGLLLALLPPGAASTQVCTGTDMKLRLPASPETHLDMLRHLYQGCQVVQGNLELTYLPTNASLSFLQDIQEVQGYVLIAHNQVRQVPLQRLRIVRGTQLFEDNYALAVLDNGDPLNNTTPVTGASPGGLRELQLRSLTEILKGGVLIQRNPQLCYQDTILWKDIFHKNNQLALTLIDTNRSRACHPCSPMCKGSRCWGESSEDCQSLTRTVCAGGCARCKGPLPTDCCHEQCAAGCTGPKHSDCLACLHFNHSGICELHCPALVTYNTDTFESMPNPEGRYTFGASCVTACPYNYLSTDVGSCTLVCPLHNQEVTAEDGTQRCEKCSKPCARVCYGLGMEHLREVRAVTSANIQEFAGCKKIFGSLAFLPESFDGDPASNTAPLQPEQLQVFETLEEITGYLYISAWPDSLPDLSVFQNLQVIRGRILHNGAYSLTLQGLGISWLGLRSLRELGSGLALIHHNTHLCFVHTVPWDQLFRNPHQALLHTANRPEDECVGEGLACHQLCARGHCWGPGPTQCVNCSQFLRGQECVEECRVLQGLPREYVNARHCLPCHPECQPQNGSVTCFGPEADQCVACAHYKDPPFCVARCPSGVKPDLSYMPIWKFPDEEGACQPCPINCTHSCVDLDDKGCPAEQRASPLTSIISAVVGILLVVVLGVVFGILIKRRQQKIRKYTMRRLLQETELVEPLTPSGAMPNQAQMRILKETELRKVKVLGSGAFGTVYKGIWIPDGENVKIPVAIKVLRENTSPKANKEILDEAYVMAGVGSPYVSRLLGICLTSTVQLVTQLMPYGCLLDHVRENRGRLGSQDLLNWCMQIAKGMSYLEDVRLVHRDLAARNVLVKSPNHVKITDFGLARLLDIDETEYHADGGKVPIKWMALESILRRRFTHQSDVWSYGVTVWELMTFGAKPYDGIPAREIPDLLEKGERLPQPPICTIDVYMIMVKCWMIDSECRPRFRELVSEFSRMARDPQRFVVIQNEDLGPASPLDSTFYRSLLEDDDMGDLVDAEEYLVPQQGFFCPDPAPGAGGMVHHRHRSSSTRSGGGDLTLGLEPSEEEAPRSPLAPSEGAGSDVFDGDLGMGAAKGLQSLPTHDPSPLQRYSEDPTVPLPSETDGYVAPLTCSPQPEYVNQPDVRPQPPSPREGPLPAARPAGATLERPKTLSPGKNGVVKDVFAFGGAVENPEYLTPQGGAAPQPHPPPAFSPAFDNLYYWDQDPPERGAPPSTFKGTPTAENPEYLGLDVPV
The nature of experiment [3]: reduced viability of SK-BR-3 breast cancer cells – cell-based, 24 h, human, pilot screen (AID 572).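 Further: compound exposure lasted between 18 and 24 h rather than exactly 24 h; 100% = carrier-treated control wells.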 The conditions noted are these: SK-BR-3 viability, CellTiter-Glo luminescence, at 10 µM, stronger effect = lower value. For orientation: Cellular ATP, detected with luciferase, serves as a proxy for viable cell number.
Experiment [4] is described as follows: HUVEC growth inhibition – cell-based, human, primary screen (AID 575;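 active means viability at or below 30% in both replicate assays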;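 further: 100% = median of untreated cell wells with 0.1% DMSO on each plate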). The conditions noted are these: HUVEC proliferation, CellTiter-Glo luminescence, 72 h; at 10 µM; stronger effect = lower value. Put shortly: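 Test system – primary HUVEC, no more than 12 passages · Dosing – one dose, 10 µM final, 0.1% DMSO · Times – 72 h treatment at 37 °C · Measured by – ATP-based CellTiter-Glo luminescent read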

Experiment [5] is described as follows: H69AR cell proliferation blockers – human, duplicate replicates, primary screen (AID 580;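 active means viability at or under a set limit in both replicates, limit being median viability minus 3 SD, cut at about 48% in these data, passing the limit was not always enough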;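 further: 100% = mean luminescence of untreated wells and 0% = no signal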). The conditions noted are these: H69AR lung tumor cells viability, ATP luminescence, 72 h; at 10 µM; stronger effect = lower value.
A short description of experiment [6]: MRP1 drug-resistance reversers in H69AR cells – cell-based, doxorubicin co-treatment, pilot screen (AID 601;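 active means viability loss from added drug above about 55%, and viability with drug at most 40%, in both replicates, limit read from the data, passing the limit was not always enough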). The conditions noted are these: CellTiter-Glo, 72 h, at 10 µM; for differential viability (reversal): stronger effect = higher value.
Experiment [7] in a line: yeast transport mutant growth inhibition pilot in 384-well plates, post-Golgi transport modulator project (AID 636; in the data active means inhibition above about 31%). The conditions noted are these: absorbance 615 nm, about 18 h, stronger effect = higher value.
Experiment [8] is described as follows: growth suppression of yeast trafficking mutant, preliminary HTS, modulators of trafficking downstream of Golgi apparatus project, 1536-format plate, OD 615 nm (AID 637; in the data active means inhibition above about 30%). The conditions noted are these: yeast transport mutant growth, absorbance 615 nm, 18 h; stronger effect = higher value.
Where [9] appears, read: H69AR cells + 2 uM doxorubicin, measured here: viability with 2 uM doxorubicin, stronger effect = lower value.
The mark [10] stands for this setting: H69AR cells, compound alone cytotoxicity.

The source made the active and inactive calls.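 How the source made its calls, unless noted: active means viability at or below 10% of carrier control in both of two separate runs; inconclusive means viability at or below 10% in only one of the two runs; inactive means the rest.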

For orientation: viability means a read-out of living cells in per cent, often relative to untreated cells. As usually defined, the inhibition is the change of the read-out against control, counted positive when it falls. With `COC(=O)C(C)Oc1ccc2c3c(c(=O)oc2c1)CCCCC3` (stereo not given), the viability in experiment [1] was 90%; in experiment [3], 90% (inactive); in experiment [4], 93.7% (inactive); in experiment [5] it was 103% (inactive); in experiment [6] (setting [9]), 92.8%; in experiment [6] (setting [10]), 103%. The Her2 level in experiment [2] was 94.5% (inactive). For the same compound, the differential viability (reversal) in experiment [6] (H69AR cells + 2 uM doxorubicin) is 10.5% (inactive). Further, the inhibition in experiment [7] is 1.05% (inactive); in experiment [8], 5.74% (inactive).
Take `CC1=CCC2C(=O)N(c3nc(C)cc(C)n3)C(=O)C2C1` (stereo not given): the viability in experiment [1] is 110%; in experiment [3], 110% (inactive); in experiment [4], 101% (inactive); in experiment [5] it was 91.1% (inactive); in experiment [6] (setting [9]), 95%; in experiment [6] (setting [10]), 91.1%. Moreover, the Her2 level in experiment [2] is 80% (inactive). Further, the differential viability (reversal) in experiment [6] (H69AR cells + 2 uM doxorubicin) is -3.95% (inactive). In addition, the figures for the inhibition in experiment [7] and in experiment [8] were -6.71% (inactive) and 0.48% (inactive), respectively.
`CCOC(=O)N1CCN(S(=O)(=O)c2ccc(OCC)c(C)c2)CC1`: the viability in experiment [1] was 110%; in experiment [3], 110% (inactive); in experiment [4] it was 88.9% (inactive); in experiment [5], 103% (inactive); in experiment [6] (setting [9]), 85.5%; in experiment [6] (setting [10]) it was 103%. In experiment [2], the Her2 level is 88.5% (inactive). In addition, the differential viability (reversal) in experiment [6] (H69AR cells + 2 uM doxorubicin) was 17.6% (inactive). Further, the inhibition is -1.95% (inactive) in experiment [7] and -3.17% (inactive) in experiment [8].
With `CCSc1nnc(NC(=O)c2csc(C)c2)s1`, the viability in experiment [1] was 95%; in experiment [3], 95% (inactive); in experiment [4], 81.2% (inactive); in experiment [5], 87.7% (inactive); in experiment [6] (setting [9]) it was 95.3%; in experiment [6] (setting [10]), 87.7%. In experiment [2], the Her2 level was 83.5% (inactive). Besides, the differential viability (reversal) in experiment [6] (H69AR cells + 2 uM doxorubicin) was -7.62% (inactive). The figures for the inhibition in experiment [7] and in experiment [8] were -2.27% (inactive) and -5.41% (inactive), respectively.
`CSc1ccc(Cn2nnc(C(=O)NCc3ccccc3)c2N)cc1`: the viability is 96.5% in experiment [1]; 96.5% (inactive) in experiment [3]; 76.4% (inactive) in experiment [4]; 103% (inactive) in experiment [5]; 103% in experiment [6] (setting [9]); 103% in experiment [6] (setting [10]). The Her2 level in experiment [2] was 91.5% (inactive). Moreover, the differential viability (reversal) in experiment [6] (H69AR cells + 2 uM doxorubicin) is 0.465% (inactive). Moreover, the inhibition in experiment [7] was -1.87% (inactive); in experiment [8], 0.16% (inactive).
`CCCCn1nnnc1SCC(=O)N1CCN(C(=O)c2ccco2)CC1`: the viability is 116% in experiment [1]; 116% (inactive) in experiment [3]; 111% (inactive) in experiment [4]; 93.6% (inactive) in experiment [5]; 86.3% in experiment [6] (setting [9]); 93.6% in experiment [6] (setting [10]). In addition, the Her2 level in experiment [2] is 100% (inactive). Also, in experiment [6] (H69AR cells + 2 uM doxorubicin), the differential viability (reversal) is 7.26% (inactive). Further, the figures for the inhibition in experiment [7] and in experiment [8] were -6.71% (inactive) and 1.75% (inactive), respectively.
Regarding `CCOc1ccc(-n2cc(C(=O)Nc3cccc(C)n3)c3cc(OC)c(OC)cc3c2=O)cc1`, the viability is 110% in experiment [1]; 110% (inactive) in experiment [3]; 71.8% (inactive) in experiment [4]; 64.4% (inactive) in experiment [5]; 76.2% in experiment [6] (setting [9]); 64.4% in experiment [6] (setting [10]). Further, the Her2 level in experiment [2] was 91% (inactive). Besides, in experiment [6] (H69AR cells + 2 uM doxorubicin), the differential viability (reversal) was -11.8% (inactive). For the same compound, the inhibition in experiment [7] was -5.47% (inactive); in experiment [8] it was 4.43% (inactive).
With `COc1ccc(N2CCN(Cc3nc(-c4ccc(Cl)cc4Cl)no3)CC2)cc1`, the viability is 117% in experiment [1]; 117% (inactive) in experiment [3]; 70.5% (inactive) in experiment [4]; 91.5% (inactive) in experiment [5]; 82.2% in experiment [6] (setting [9]); 91.5% in experiment [6] (setting [10]). Moreover, the Her2 level in experiment [2] was 83.5% (inactive). Moreover, in experiment [6] (H69AR cells + 2 uM doxorubicin), the differential viability (reversal) was 9.36% (inactive). The figures for the inhibition in experiment [7] and in experiment [8] were -4.68% (inactive) and -5.57% (inactive), respectively.
As for `Cc1cc(NC(=O)c2ccccc2Oc2ccccc2)no1`, the viability is 97% in experiment [1]; 97% (inactive) in experiment [3]; 93.5% (inactive) in experiment [4]; 110% (inactive) in experiment [5]; 93.5% in experiment [6] (setting [9]); 110% in experiment [6] (setting [10]). For the same compound, the Her2 level in experiment [2] was 92.5% (inactive). In experiment [6] (H69AR cells + 2 uM doxorubicin), the differential viability (reversal) is 16.8% (inactive). The values for the inhibition in experiment [7] and in experiment [8] were -5.33% (inactive) and 2.42% (inactive), respectively.
Take `COc1ccc(C(c2nnnn2C2CCCC2)N2CCN(C3CCCC3)CC2)cc1OC` (stereo not given): the viability is 89.5% in experiment [1]; 89.5% (inactive) in experiment [3]; 84.7% (inactive) in experiment [4]; 106% (inactive) in experiment [5]; 77.7% in experiment [6] (setting [9]); 106% in experiment [6] (setting [10]). The Her2 level in experiment [2] is 84% (inactive). In addition, the differential viability (reversal) in experiment [6] (H69AR cells + 2 uM doxorubicin) was 28.3% (inactive). Also, the inhibition in experiment [7] was -7.26% (inactive); in experiment [8], -2.22% (inactive).
In the case of `CCN(CC)CCCC1(CN)OCCc2ccccc21` (stereo not given), the viability in experiment [1] was 98.5%; in experiment [3] it was 98.5% (inactive); in experiment [4] it was 93.3% (inactive); in experiment [5], 83.8% (inactive); in experiment [6] (setting [9]) it was 103%; in experiment [6] (setting [10]) it was 83.8%. For the same compound, in experiment [2], the Her2 level was 88.5% (inactive). Besides, the differential viability (reversal) in experiment [6] (H69AR cells + 2 uM doxorubicin) was -18.9% (inactive). The figures for the inhibition in experiment [7] and in experiment [8] were -0.39% (inactive) and 23.8% (inactive), respectively.
Regarding `CCn1c(SCC(=O)Nc2nc(C)cs2)nnc1-c1ccco1`, the viability in experiment [1] was 106%; in experiment [3], 106% (inactive); in experiment [4] it was 110% (inactive); in experiment [5], 92% (inactive); in experiment [6] (setting [9]) it was 87.7%; in experiment [6] (setting [10]), 92%. The Her2 level in experiment [2] was 87.5% (inactive). For the same compound, in experiment [6] (H69AR cells + 2 uM doxorubicin), the differential viability (reversal) is 4.38% (inactive). Further, the inhibition in experiment [7] is -3.33% (inactive); in experiment [8], -2% (inactive).
With `O=C(O)c1ccc(COc2c(F)c(F)cc(F)c2F)cc1`, the viability in experiment [1] was 114%; in experiment [3], 114% (inactive); in experiment [4], 101% (inactive); in experiment [5], 103% (inactive); in experiment [6] (setting [9]), 102%; in experiment [6] (setting [10]), 103%. For the same compound, the Her2 level in experiment [2] is 93.5% (inactive). In addition, the differential viability (reversal) in experiment [6] (H69AR cells + 2 uM doxorubicin) was 0.99% (inactive). Further, the values for the inhibition in experiment [7] and in experiment [8] were -5.73% (inactive) and -0.79% (inactive), respectively.
On to `CCN(CC)c1ncc(C)c(=O)[nH]1`, for which the viability was 103% in experiment [1]; 103% (inactive) in experiment [3]; 105% (inactive) in experiment [4]; 88.8% (inactive) in experiment [5]; 94.5% in experiment [6] (setting [9]); 88.8% in experiment [6] (setting [10]). Moreover, in experiment [2], the Her2 level was 106% (inactive). Besides, the differential viability (reversal) in experiment [6] (H69AR cells + 2 uM doxorubicin) is -5.64% (inactive). Also, the figures for the inhibition in experiment [7] and in experiment [8] were -3.47% (inactive) and 19% (inactive), respectively.
Turning to `COC(=O)c1c(C#N)c(N)nc2c1CCC2`, the viability in experiment [1] is 117%; in experiment [3], 117% (inactive); in experiment [4], 90.6% (inactive); in experiment [5] it was 93.7% (inactive); in experiment [6] (setting [9]), 93.1%; in experiment [6] (setting [10]) it was 93.7%. The Her2 level in experiment [2] is 97% (inactive). The differential viability (reversal) in experiment [6] (H69AR cells + 2 uM doxorubicin) is 0.57% (inactive). The figures for the inhibition in experiment [7] and in experiment [8] were -5.2% (inactive) and -4.13% (inactive), respectively.
In the case of `O=C(OCC#CCSc1nc2ccccc2s1)c1ccco1`, the viability in experiment [1] was 88%; in experiment [3] it was 88% (inactive); in experiment [4], 74.7% (inactive); in experiment [5], 81.8% (inactive); in experiment [6] (setting [9]), 80%; in experiment [6] (setting [10]), 81.8%. The Her2 level in experiment [2] is 90.5% (inactive). In addition, in experiment [6] (H69AR cells + 2 uM doxorubicin), the differential viability (reversal) is 1.8% (inactive). The inhibition is -2.34% (inactive) in experiment [7] and -10.8% (inactive) in experiment [8].

Source of the values: PubChem BioAssay.
